# High-throughput results as filed in PubChem.
# M4 antag – antagonists of human muscarinic M4 receptor (CHRM4) | CHO-hM4 cells, ACh EC80, Fluo-8 calcium fluorescence | P08173 | inhibition, % at 3 µM | AID 624125 | 360,000 tested, 0.73% active;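 active means inhibition above its plate's cutoff, the mean inhibition of sample wells plus 3 SD, cut at about 27% in these data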
# M4 PAM – CHRM4 positive allosteric modulation; P08173; CHO-K1 hM4/Gqi5, Fluo-8 calcium fluorescence, ACh EC20; 0% = ACh EC20, 100% = maximal ACh; activation, % at 3 µM; 360,000 tested, 0.4% active; AID 624126;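 active means activation above its plate's cutoff, the mean activation of sample wells plus 3 SD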
# CHRM4 agonist – CHRM4 agonism in calcium assay; CHO-K1 hM4/Gqi5, Fluo-8 calcium fluorescence; vehicle 0%, full acetylcholine response 100%; activation, % at 3 µM; 360,000 tested, 0.14% active; AID 624127;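 active means activation above the run mean over all test wells plus 3 SD, cut at about 32% in these data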;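 further: peak over basal fluorescence ratio per well then scaled between controls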
# M5 antag – blocks acetylcholine activation of human M5 receptor; P08912; CHO-hM5 cells, Fluo-8 calcium fluorescence, ACh EC80; inhibition, % at 3 µM; 360,000 tested, 0.59% active; AID 624040;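 active means inhibition above a per-plate cutoff, the mean of that plate's test compounds plus 3 SD, cut at about 27% in these data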
# Target sequence (P08912 whole entry, looked up): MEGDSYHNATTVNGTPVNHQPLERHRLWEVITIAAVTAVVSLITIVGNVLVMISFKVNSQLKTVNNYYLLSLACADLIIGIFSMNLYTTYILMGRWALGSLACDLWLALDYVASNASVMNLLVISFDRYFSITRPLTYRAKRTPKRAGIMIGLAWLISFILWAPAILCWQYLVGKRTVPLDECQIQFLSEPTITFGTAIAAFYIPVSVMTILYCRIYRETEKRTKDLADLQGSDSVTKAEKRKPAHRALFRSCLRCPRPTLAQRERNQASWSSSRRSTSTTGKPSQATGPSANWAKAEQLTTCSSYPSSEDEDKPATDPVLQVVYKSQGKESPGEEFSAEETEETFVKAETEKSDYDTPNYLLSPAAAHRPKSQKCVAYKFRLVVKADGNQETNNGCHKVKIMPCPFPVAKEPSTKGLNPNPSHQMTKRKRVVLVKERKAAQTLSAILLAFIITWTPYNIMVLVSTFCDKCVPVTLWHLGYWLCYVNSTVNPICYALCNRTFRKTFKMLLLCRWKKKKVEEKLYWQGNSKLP
# M5 PAM – positive allosteric modulators of human muscarinic M5 receptor. P08912. CHO-K1 hM5, Fluo-8 calcium, ACh EC20 PAM; 0% = ACh EC20, 100% = ACh EC100. activation, % at 3 µM. 360,000 tested, 0.3% active;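 active means activation above the run cutoff, the mean activation of all test compounds plus 3 SD, cut at about 18% in these data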
#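 System: CHO-K1 hM5 cells. Reagent: acetylcholine, EC20 level. Compound dosing: single dose, 3 µM nominal final test concentration. Timing: Post-acetylcholine fluorescence recording 140 s. Detection: Fluo-8 calcium fluorescence. Read-out: % activation, ACh-normalized. Benchmarks: ACh EC20 and EC100 wells. Repeats: singlicate, one well per test compound.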
# M5 ag – agonists of human muscarinic M5 receptor (CHRM5); activation, % at 3 µM; CHO-K1 hM5 cells, Fluo-8 calcium fluorescence; 0% DMSO wells, 100% maximal acetylcholine response; 360,000 tested, 0.19% active; P08912;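 active means activation above the run's mean over test compounds plus 3 SD, cut at about 23% in these data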;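 further: signal is peak over basal fluorescence ratio across the kinetic read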
# Hits are given with their value; . = inactive. Most compounds without a hit are left out; they make up all but 1.8% or so of the library.
SMILES,M4 antag,M4 PAM,CHRM4 agonist,M5 antag,M5 PAM,M5 ag
CCC(c1nc2ccccc2[nH]1)n1c(=O)c(-c2ccccc2)nc2ccccc21 (configuration not stated),.,.,.,.,.,.
CCC(C(=O)Nc1cc(Cl)ccc1OC)c1ccccc1 (configuration not stated),.,.,.,.,18.6,.
COc1cc2cc(C(=O)N3CCOCC3)cc(-c3ccc(C)cc3)c2cc1OC,.,.,.,.,.,.
CCOC(=O)C1=C(C)N(c2ccccc2)C(=O)NC1c1cccc([N+](=O)[O-])c1 (configuration not stated),75,.,.,39,.,.
CCCCC(=O)N1CCN(c2nc3ccc(Cl)cc3s2)CC1,.,23.2,.,.,.,.
COc1cccc(NC(=O)c2nc3nc(C)cc(C(F)F)n3n2)c1,.,.,.,.,.,.
Oc1ccc(-c2n[nH]c(C(F)(F)F)c2-c2ccccc2)c(O)c1,46.8,.,.,63.6,.,.
S=c1nc[nH]c2c1ncn2C1CCCO1 (configuration not stated),.,.,.,.,19,.
COc1ccc(NC(=O)c2cc(-c3ccccn3)nc3ccccc23)cc1S(=O)(=O)N(C)C,.,.,.,.,.,.
C/C(=C\c1ccccc1)C(=O)NCCc1ccccc1,.,.,.,.,.,.
CN(C)S(=O)(=O)c1cc(NC(=O)c2cc(=O)c3ccccc3o2)ccc1Cl,.,.,.,.,.,.
COc1cccc(OCc2cc(C(=O)N3CCN(C4CCCC4)CC3)no2)c1,.,.,.,29,.,.
CCOc1ccc(NS(=O)(=O)c2ccc(C(=O)NCc3ccccn3)cc2)cc1,.,.,.,.,.,32
Cc1onc(-c2ccccc2)c1C(=O)NNC(=S)NC(=O)c1ccc(Br)cc1,.,.,60.6,.,.,34.6
COc1ccc2c(c1)CCc1sc(NC(=O)c3ccco3)nc1-2,.,28.2,.,.,.,.
CCOC(=O)C1CCN(C(=O)c2ccc(OC3CCN(C(=O)COC)CC3)cc2)CC1,.,20,.,.,.,.
O=C(NCc1ccc(F)cc1)c1cccc2c1C(=O)c1ccc(N3CCC(Cc4ccccc4)CC3)cc1S2(=O)=O,.,.,.,.,.,.
NC(COCc1ccccc1)c1csc(Nc2ccc(S(N)(=O)=O)cc2)n1 (configuration not stated),.,.,.,.,.,.
O=C(Nc1ccc(Cl)cc1)c1csc(-c2ccccc2)n1,.,34,.,.,.,.
CNc1cncc(-c2ccc(F)cc2F)n1,.,.,.,.,.,.
COc1ccc(CCNC(=O)CCN2C(=O)[C@@H]3Cc4ccccc4CN3C2=O)cc1,.,.,.,.,.,.
COc1ccc(C)c2sc(N(CCCN(C)C)C(=O)c3ccc4c(c3)OCCO4)nc12,54,67,.,.,.,.
CCN(CC)c1ccc2cc(C(C)=O)c(=O)oc2c1,.,.,.,.,.,.
CCN(CC)CCN=c1c(C)nc(C#N)c(N)n1O,.,.,.,.,.,.
CC(=O)c1c(C)[nH]c(C(=O)CN2C(=O)NC(C)(c3ccc(C)cc3)C2=O)c1C (configuration not stated),.,.,36,.,.,46
SMILES,M4 antag,M4 PAM,CHRM4 agonist,M5 antag,M5 PAM,M5 ag
CCN(C(=O)CSc1nncs1)c1c(N)n(Cc2ccccc2)c(=O)[nH]c1=O,.,.,.,.,29,.
CCCCn1c(N)c(N(CC)C(=O)c2ccc(Cl)c(Cl)c2)c(=O)[nH]c1=O,.,.,.,28.0,.,.
COc1ccccc1NC(=O)Cn1nc(Cc2cccnc2)c2ccccc2c1=O,.,.,.,.,.,.
CCCCCC[n+]1c(-c2ccc(Cl)cc2Cl)csc1Nc1ccccc1,.,.,.,.,.,.
O=C(c1ccc(S(=O)(=O)Nc2ccccc2)cc1)N1CCCC(C(F)(F)F)C1 (configuration not stated),.,.,.,.,.,36
Cn1c(=O)c2[nH]c(-c3cccnc3)nc2n(C)c1=O,.,31.4,.,.,.,.
Cc1ccc(C(=O)NNC(=S)NC(=O)c2ccc(Cl)cc2)cc1,33.3,.,130.9,.,.,97.9
C=CCNC(=O)CN1C2CCCC1CC(NC(=O)c1ccccc1C)C2 (configuration not stated),.,.,.,.,.,.
COc1cccc(CNC(=O)CCCn2ncn3c(cc4occc43)c2=O)c1,.,.,.,.,.,.
CCOC(=O)c1ccc(Oc2c(C)oc3c(CN4CCN(C)CC4)c(O)ccc3c2=O)cc1,33,.,.,.,.,.
O=C(c1ccc(CNS(=O)(=O)c2ccc(Br)cc2)cc1)N1CCCCC1,.,.,.,.,.,.
Cc1ccnc(SCc2cc(=O)c(OC(=O)c3ccc(Br)o3)co2)n1,.,.,.,.,34,.
O=C(Cc1ccccc1)Nc1cccnc1,.,.,.,.,.,.
CCNC(=S)NC1CC2CCCC(C1)N2Cc1ccc(C)cc1 (configuration not stated),.,.,.,.,.,.
O=C(NC1CC1)c1cccc2c1C(=O)c1ccc(N3CCC(Cc4ccccc4)CC3)cc1S2(=O)=O,27,.,.,.,.,.
O=C(NC(=S)Nc1ccc(O)cc1)C1CCCC1,.,.,.,.,.,.
Cc1ccc2c(Cl)cc(Cl)c(OCC(=O)NC3CCS(=O)(=O)C3)c2n1 (configuration not stated),.,.,.,.,.,.
CN(Cc1ccc2ccccc2c1)C(=O)c1ccc(C(F)(F)F)cc1,.,.,.,27.3,.,.
COc1ccc(OC)c(NC(=O)CSc2nnc3ccc(-c4ccncc4)nn23)c1,.,.,.,.,.,.
CN(Cc1ccccc1)C(=O)c1nc2ccccn2c1CN1CCC(N2CCOCC2)CC1,.,.,.,.,.,.
CCOc1ccc(C(=O)NCC(C)CN(C)C)cc1OCC (configuration not stated),.,.,.,.,22.3,.
CCc1c(-c2cccc(OC)c2)ncn1Cc1cccc(-c2ccccc2)c1,33.5,.,.,.,.,.
COC(C/C=C\[C@H](O)[C@@H](C)OCc1ccccc1)OC,.,.,.,.,.,.
